Measurements taken from ChEMBL document CHEMBL2331340, “Novel antitumor indolizino[6,7-b]indoles with multiple modes of action: DNA cross-linking and topoisomerase I and II inhibition” (J Med Chem, 2013).
Active and inactive are the calls of the source. No cut-off for these calls is given here.

Legend:
HT-29 = assay: Cytotoxicity against human HT-29 cells after 72 hrs by Alamar blue assay; format: functional, cell-based; details: HT-29, 72 h
How it was run: (§1)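 Cells exposed to compound for 72 h, then Alamar blue added with a further 10−12 h at 37 °C and a spectrophotometric read. IC50 from six or seven concentrations by median-effect analysis; mean ± STDEV, n = 3. CL141T is a line derived from a patient lung tumor passaged as a SCID mouse xenograft.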

CCRF-CEM = assay: Cytotoxicity against human CCRF-CEM cells after 72 hrs by XTT assay; format: functional, cell-based
How it was run: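 CCRF-CEM T-ALL cells incubated with compound for 72 h. XTT with phenazine methosulfate then added for 6 h at 37 °C, absorbance read at 450 and 630 nm. IC50 from six or seven concentrations by median-effect analysis; mean ± STDEV, n = 3.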

[1] = Cell cycle arrest in human CL141T cells assessed as accumulation at G2/M phase at 0.5 x IC50 to 1 x IC50 after 48 to 72 hrs by propidium iodide staining-based FACS flow cytometric analysis; format: functional
How it was run: (§2)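 CL141T cells treated at 0.5-, 1- and 2-fold IC50 for 24, 48 and 72 h. Cells fixed in ice-cold 70% EtOH, then stained with 4 μg/mL propidium iodide in PBS with 1% Triton X-100 and 0.1 mg/mL RNase A. Phase distribution from flow cytometry DNA histograms; sub-G1 fraction scored as well.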

KB = assay: Cytotoxicity against human KB cells after 72 hrs by Alamar blue assay
[2] = Cytotoxicity against human CL141T cells after 72 hrs by Alamar blue assay; format: functional, cell-based; how it was run: as §1
NCI-H460 [3] = assay: Induction of apoptosis in human H460 cells assessed as increase in apoptotic cells at IC50 after 72 hrs by annexin V-FITC/propidium iodide staining-based FACS flow cytometric analysis (reference value: 9.29%); format: functional
[4] = Cytotoxicity against human OECM1 cells after 72 hrs by Alamar blue assay; format: functional, cell-based; details: OECM1, 72 h; how it was run: as §1
A549 [5] = assay: Antitumor activity against human A549 cells xenografted in nude mouse assessed as tumor growth inhibition at 25 mg/kg, iv qd administered 4 days measured on day 20 relative to vehicle-treated control; format: functional; details: read-out: TGI
[6] = Cytotoxicity against human HEL299 cells; format: cell-based; details: HEL 299
[7] = Cytotoxicity against human MES-SA cells after 72 hrs by Presto Blue assay; format: functional, cell-based
How it was run: (§3)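 MES-SA and doxorubicin-resistant MES-SA/dx5 cells exposed for 72 h, then PrestoBlue added for 3 h at 37 °C, absorbance read at 570 and 600 nm. IC50 by median-effect analysis of six or seven concentrations; mean ± STDEV of three to six independent experiments.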

NCI-H460 [8] = assay: Induction of apoptosis in human H460 cells assessed as increase in cleaved caspase 3 expression at IC50 after 24 to 72 hrs by Western blotting analysis; format: functional, cell-based
How it was run: (§4)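 H460 cells treated at IC50 for 24 and 72 h. Lysate proteins separated by SDS-PAGE and blotted to nitrocellulose, blocked in 5% milk/PBST. Primary antibodies to caspase-3, caspase-7, PARP (full-length and cleaved) and β-actin applied for 1 h at room temperature or overnight at 4 °C; HRP secondary with ECL detection.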

HCT-116 = assay: Cytotoxicity against human HCT116 cells after 72 hrs by Alamar blue assay; format: functional, cell-based; details: HCT-116, 72 h; how it was run: as §1
Escherichia coli = assay: Induction of Escherichia coli pEGFP-N1 DNA interstrand cross-linking at 1 to 10 uM after 2 hrs by alkaline agarose gel shift assay
How it was run: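 Plasmid pEGFP-N1 DNA (1500 ng) incubated with compound at 1, 5 and 10 μM in 3 mM NaCl/1 mM sodium phosphate pH 7.4/1 mM EDTA, 2 h at 37 °C. DNA then BamHI-linearized, EtOH-precipitated, denatured in 0.5 N NaOH/10 mM EDTA, run on 0.8% alkaline agarose at 4 °C (18 V, 22 h), stained with ethidium bromide.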

[9] = target: DNA topoisomerase 2-alpha (Homo sapiens) (UniProt P11388); assay: Inhibition of DNA topoisomerase 2 (unknown origin)-mediated relaxation of supercoiled pHOT DNA after 30 to 45 mins by agarose gel electrophoresis
Sequence of DNA topoisomerase 2-alpha (Homo sapiens) (P11388 whole entry): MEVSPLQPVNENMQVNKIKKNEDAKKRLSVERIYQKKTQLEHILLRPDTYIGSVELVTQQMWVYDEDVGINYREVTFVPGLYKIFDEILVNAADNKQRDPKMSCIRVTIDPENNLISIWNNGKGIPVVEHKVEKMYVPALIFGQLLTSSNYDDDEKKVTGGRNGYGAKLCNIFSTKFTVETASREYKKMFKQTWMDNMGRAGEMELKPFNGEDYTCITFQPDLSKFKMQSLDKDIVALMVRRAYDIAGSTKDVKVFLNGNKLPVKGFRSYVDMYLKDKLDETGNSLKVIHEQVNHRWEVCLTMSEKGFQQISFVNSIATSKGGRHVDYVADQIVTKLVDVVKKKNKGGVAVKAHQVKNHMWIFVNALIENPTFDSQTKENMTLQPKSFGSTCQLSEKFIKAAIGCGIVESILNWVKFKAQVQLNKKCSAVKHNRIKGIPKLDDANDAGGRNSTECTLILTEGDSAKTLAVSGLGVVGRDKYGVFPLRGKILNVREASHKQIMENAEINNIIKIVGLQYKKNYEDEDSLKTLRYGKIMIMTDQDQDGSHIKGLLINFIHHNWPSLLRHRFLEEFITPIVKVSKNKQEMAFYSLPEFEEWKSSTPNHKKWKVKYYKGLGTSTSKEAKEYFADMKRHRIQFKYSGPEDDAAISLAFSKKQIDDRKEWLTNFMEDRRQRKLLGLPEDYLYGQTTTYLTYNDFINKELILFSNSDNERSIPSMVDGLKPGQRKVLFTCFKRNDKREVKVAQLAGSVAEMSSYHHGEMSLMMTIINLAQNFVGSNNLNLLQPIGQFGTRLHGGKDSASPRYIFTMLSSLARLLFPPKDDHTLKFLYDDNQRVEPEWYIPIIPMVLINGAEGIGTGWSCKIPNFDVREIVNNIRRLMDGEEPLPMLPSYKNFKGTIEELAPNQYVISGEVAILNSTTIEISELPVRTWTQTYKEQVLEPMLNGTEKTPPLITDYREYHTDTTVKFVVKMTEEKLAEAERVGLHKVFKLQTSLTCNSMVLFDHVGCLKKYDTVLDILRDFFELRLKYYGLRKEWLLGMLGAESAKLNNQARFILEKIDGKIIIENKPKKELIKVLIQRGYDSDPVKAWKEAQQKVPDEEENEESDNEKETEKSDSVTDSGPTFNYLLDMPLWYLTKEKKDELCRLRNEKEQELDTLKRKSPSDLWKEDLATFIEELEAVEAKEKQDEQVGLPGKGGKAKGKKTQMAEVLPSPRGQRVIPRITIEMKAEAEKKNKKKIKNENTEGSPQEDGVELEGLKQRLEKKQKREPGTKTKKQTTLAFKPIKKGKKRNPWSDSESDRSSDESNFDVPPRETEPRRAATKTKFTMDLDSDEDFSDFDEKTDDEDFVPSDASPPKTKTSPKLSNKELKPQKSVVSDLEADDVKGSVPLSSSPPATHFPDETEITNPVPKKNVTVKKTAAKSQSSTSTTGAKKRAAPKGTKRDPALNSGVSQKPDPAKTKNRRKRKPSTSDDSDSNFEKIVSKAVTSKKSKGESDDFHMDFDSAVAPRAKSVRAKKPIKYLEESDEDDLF
How it was run: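 Supercoiled pHOT DNA (125 ng) with compound in buffer stated as 0.5 M Tris-HCl pH 8.0, 1.5 M NaCl, 100 mM MgCl2, 5 mM DTT, 300 μg/mL BSA, 20 mM ATP, at 37 °C. Methods state 6 units topo II, figure legend 5 units; 30−45 min, SDS stop. Products run on 1% agarose and stained with ethidium bromide.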

[10] = Cell cycle arrest in human CL141T cells assessed as accumulation at S phase at 1 x IC50 to 2 x IC50 after 24 hrs by propidium iodide staining-based FACS flow cytometric analysis; format: functional; how it was run: as §2
Mus musculus = assay: Toxicity in nude mouse xenografted with human A549 cells assessed as body weight loss at 25 mg/kg, iv qd administered 4 days measured for 20 days; format: organism-based; design: dose 25 mg/kg, route intravenous; details: in vivo, 480 h
NCI-H460 [11] = assay: Induction of apoptosis in human H460 cells assessed as increase in cleaved caspase 7 expression at IC50 after 24 to 72 hrs by Western blotting analysis; format: functional, cell-based; how it was run: as §4
[12] = Cell cycle arrest in human CL141T cells assessed as accumulation at sub-G1 phase at 0.5 x IC50 to 2 x IC50 after 72 hrs by propidium iodide staining-based FACS flow cytometric analysis; format: functional; how it was run: as §2
[13] = Cell cycle arrest in human CL141T cells assessed as accumulation at G2/M phase at 2 x IC50 after 24 hrs by propidium iodide staining-based FACS flow cytometric analysis; format: functional; how it was run: as §2
[14] = Cell cycle arrest in human CL141T cells assessed as accumulation at S phase at 0.5 x IC50 after 24 hrs by propidium iodide staining-based FACS flow cytometric analysis; format: functional; how it was run: as §2
MX1 = assay: Cytotoxicity against human MX1 cells after 72 hrs by SRB assay; format: functional, cell-based; details: MX1, 72 h
PC-3 = assay: Cytotoxicity against human PC3 cells after 72 hrs by Alamar blue assay; format: functional, cell-based; details: PC-3, 72 h; how it was run: as §1
A549 [15] = assay: Cytotoxicity against human A549 cells after 72 hrs by Alamar blue assay; format: functional, cell-based; details: A549, 72 h; how it was run: as §1
[16] = Cytotoxicity against human H460 cells after 72 hrs by Alamar blue assay; format: functional, cell-based; details: NCI-H460, 72 h; how it was run: as §1
[17] = Cytotoxicity against human MES-SA/Dx5 cells after 72 hrs by Presto Blue assay; format: functional, cell-based; details: MES-SA/Dx5, 72 h; how it was run: as §3
MES-SA = assay: Resistance factor, ratio of IC50 for human MES-SA/Dx5 cells to IC50 for human MES-SA cells; format: functional
NCI-H460 [18] = assay: Induction of apoptosis in human H460 cells assessed as increase in cleaved PARP expression at IC50 after 24 to 72 hrs by Western blotting analysis; format: functional, cell-based; how it was run: as §4

Cc1c(CO)c(CO)c2n1Cc1c(c3ccccc3n1C)C2
IC50 (HT-29): 3350 nM
IC50 (CCRF-CEM): 40 nM
Activity [1]: Active
IC50 (KB): 2510 nM
IC50 [2]: 510 nM
Activity (NCI-H460 [3]): 61.35%
IC50 [4]: 960 nM
inhibition in vivo at 25 mg/kg (A549 [5]): 50%
IC50 [6]: 2790 nM
IC50 [7]: 240 nM
Activity (NCI-H460 [8]): Active
IC50 (HCT-116): 1000 nM
Activity (Escherichia coli): Active
inhibition [9]: Dose-dependent effect
Activity [10]: Active
Activity (Mus musculus): Toxic
Activity (NCI-H460 [11]): Active
Activity [12]: Active
Activity [13]: inactive
Activity [14]: Active
IC50 (MX1): 220 nM
IC50 (PC-3): 610 nM
IC50 (A549 [15]): 1140 nM
IC50 [16]: 380 nM
IC50 [17]: 120 nM
Ratio IC50 (MES-SA): 0.52
Activity (NCI-H460 [18]): Active
